Laboratory results as given in ChEMBL document CHEMBL4000155, “Synthesis and Antileukemic Activities of Piperlongumine and HDAC Inhibitor Hybrids against Acute Myeloid Leukemia Cells” (J Med Chem, 2016).
Activity calls are given as the source filed them. No cut-off for these calls is given here.

Assays:
[1] = tested on: CMK; assay: Antiproliferative activity against human CMK cells after 72 hrs in presence of SAHA by MTT assay; type: functional, cell-based
In short: (§1)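 AML cell lines grown in RPMI 1640 with 10% FBS (20% for MOLM-13), 2 mM L-glutamine and penicillin/streptomycin at 37 °C, 5% CO2. Ara-C-resistant HL-60 and CMK sublines came from stepwise cytarabine selection and were kept in 600 nM or 300 nM cytarabine respectively. Cells were treated 72 h. MTT 0.05 mg/mL, 3 h at 37 °C, DMSO solubilization, absorbance at 570 nm. IC50 given ± SEM.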

[2] = tested on: MV4-11; assay: Antiproliferative activity against human MV4-11 cells after 72 hrs in presence of SAHA by MTT assay; type: functional, cell-based; settings: MV4-11, 72 h
[3] = tested on: U-937; assay: Antiproliferative activity against p53 null human U937 cells after 72 hrs in presence of SAHA by MTT assay; type: functional, cell-based; settings: U-937, 72 h; in short: as §1
[4] = tested on: U-937; assay: Effect on SAHA-induced DNA damage in p53 null human U937 cells assessed as decrease in CHK1 expression level by measuring ratio of CHK1 to beta-actin level at 2 uM after 24 hrs by Western blot analysis relative to control; type: functional
In short: (§2)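 U937 cells treated 24 h, alone or PL+SAHA. Whole-cell lysates (protease/phosphatase inhibitors) immunoblotted for γH2AX, CHK1, RAD51, Bim and XIAP. Band densitometry normalised to β-actin, then expressed as fold change relative to the untreated control.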

[5] = species: Homo sapiens; assay: Effect on SAHA-induced HDAC inhibition in p53 null human U937 cells assessed as hyper acetylation of histone H4 at 1 uM after 4 hrs by Western blot analysis; type: cell-based
In short: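 U937 cells treated at 1 μM for 4 h. Whole-cell lysates run on SDS-PAGE, transferred to PVDF and immunoblotted for acetyl-histone H4, histone H4, acetyl-α-tubulin and β-actin.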

[6] = tested on: U-937; assay: Induction of apoptosis in p53 null human U937 cells at 2 uM after 24 hrs in presence of SAHA by annexin V-FITC/PI staining based flow cytometry; type: functional
In short: (§3)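 Human U937 AML cells (p53 null) in RPMI 1640 with 10% FBS, 2 mM L-glutamine, penicillin/streptomycin, 37 °C, 5% CO2. Exposed 24 h to compound alone or with SAHA; vehicle DMSO < 0.1% v/v. Annexin V-FITC/PI staining and flow cytometry, reported as % Annexin V+ cells. Three independent experiments in triplicate; one representative shown. EC50 taken as concentration giving 50% Annexin V+ cells versus vehicle.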

[7] = tested on: U-937; assay: Upregulation of Rad51 protein expression in p53 null human U937 cells assessed as ratio of Rad51 to beta-actin level at 2 uM after 24 hrs by Western blot analysis relative to control
[8] = tested on: MOLM-13; assay: Induction of cell death in human MOLM13 cells harboring wild type p53/FLT3-ITD mutant assessed as combination index at 1 to 4 uM after 24 hrs in presence of SAHA by annexin V-FITC/PI staining based flow cytometry; type: functional
In short: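 Cells given SAHA and PL alone or together at 1:1 ratio for 24 h, then Annexin V-FITC/PI staining and flow cytometry. Combination index computed from the % Annexin V+ data; CI < 1 synergistic, = 1 additive, > 1 antagonistic. Triplicates, three independent experiments.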

[9] = tested on: U-937; assay: Induction of DNA damage in p53 null human U937 cells at 2 uM after 20 hrs in presence of SAHA by SYBR gold staining based alkaline comet assay; type: functional, cell-based
In short: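 U937 cells treated 20 h with SAHA and PL alone or combined (16 h for hybrids). Alkaline single-cell gel electrophoresis, SYBR Gold staining, microscopy. Median % DNA in tail from 4 replicate gels ± s.e.m.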

[10] = Antiproliferative activity against human CMY cells after 72 hrs in presence of SAHA by MTT assay; type: functional, cell-based; in short: as §1
[11] = tested on: MOLM-13; assay: Induction of apoptosis in human MOLM13 cells harboring wild type p53/FLT3-ITD mutant at 1 uM after 24 hrs in presence of SAHA by annexin V-FITC/PI staining based flow cytometry; type: functional
In short: (§4)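 Cells treated 24 h, single agents or SAHA+PL at 1:1 (each drug at the stated concentration). Annexin V-FITC/PI kit staining, then flow cytometry, reported as % Annexin V+ cells. Three independent experiments in triplicate, with data from one representative experiment. DMSO <0.1% vehicle control.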

[12] = tested on: U-937; assay: Induction of apoptosis in p53 null human U937 cells assessed as PARP-1 cleavage at 2 uM after 24 hrs in presence of SAHA by Western blot analysis; type: functional, cell-based
In short: (§5)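 U937 cells exposed for 24 h. Lysates with protease/phosphatase inhibitors were separated by SDS-PAGE, transferred to PVDF and probed for PARP and cleaved caspase-3, with β-actin as loading control.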

[13] = tested on: MOLM-13; assay: Antiproliferative activity against human MOLM13 cells harboring wild type p53/FLT3-ITD mutant after 72 hrs in presence of SAHA by MTT assay; type: functional, cell-based; settings: MOLM-13, 72 h; in short: as §1
[14] = tested on: U-937; assay: Induction of apoptosis in p53 null human U937 cells at 4 uM after 24 hrs in presence of SAHA by annexin V-FITC/PI staining based flow cytometry; type: functional
[15] = tested on: U-937; assay: Induction of DNA damage in p53 null human U937 cells assessed as decrease in Rad51 expression level by measuring ratio of Rad51 to beta-actin level at 2 uM after 24 hrs by Western blot analysis relative to control; type: functional; in short: as §2
[16] = tested on: U-937; assay: Induction of cell death in p53 null human U937 cells after 24 hrs by annexin V-FITC/PI staining based flow cytometry; type: functional; in short: as §3
[17] = tested on: U-937; assay: Induction of apoptosis in p53 null human U937 cells at 0.5 uM after 24 hrs by annexin V-FITC/PI staining based flow cytometry; type: functional; in short: as §4
[18] = tested on: U-937; assay: Induction of apoptosis in p53 null human U937 cells assessed as caspase 3 cleavage after 24 hrs by Western blot analysis; type: functional, cell-based; in short: as §5
[19] = tested on: U-937; assay: Induction of apoptosis in p53 null human U937 cells at 1 uM after 24 hrs by annexin V-FITC/PI staining based flow cytometry; type: functional; in short: as §4

For `COc1cc(/C=C/C(=O)N2CCC=CC2=O)cc(OC)c1OC` [PIPLARTINE], which IC50 [1] is on record?
The IC50 was 613 nM.

What about the IC50 [2] of the same compound?
Its IC50 is 289 nM.

What about the IC50 [3] of the same compound?
The IC50 was 767 nM.

What about the Ratio [4] of the same compound?
Its Ratio is 0.8.

And the Activity [5]?
The Activity was “inactive”.

What about the Activity [6] of the same compound?
The Activity was 62.5%.

What about the Ratio [7] of the same compound?
Its Ratio is 1.4.

And the CI [8]?
Its CI is “<=1.1”.

And the Activity [9]?
The Activity was “Active”.

What about the IC50 [10] of the same compound?
Its IC50 is 442 nM.

What about the Activity [11] of the same compound?
The Activity was 8%.

And the Activity [12]?
Its Activity is “Active”.

And the IC50 [13]?
Its IC50 is 934 nM.

And the Activity [14]?
Its Activity is 81.1%.

Which Ratio [15] does the source give for `COc1cc(/C=C/C(=O)N2CCC=CC2=O)cc(OC)c1OCCCCCCC(=O)NO` here?
Its Ratio is 0.9.

What about the Activity [16] of the same compound?
The Activity was “Dose-dependent effect”.

And the Activity [17]?
The Activity was “inactive”.

And the Activity [18]?
The Activity was “Dose-dependent effect”.

What about the Activity [19] of the same compound?
Its Activity is 13.7%.
